Calls of active or inactive are those of the source. The rule behind the calls is not given here.
How the values were obtained:
[1] = tested on: Respiratory syncytial virus; assay: Antiviral activity against RSV infected in human cervix carcinoma cells assessed as inhibition of virus-induced cytopathic effect at 0.32 to 100 uM; format: functional, organism-based
In short: (§1)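 Confluent cell cultures were infected with 100 CCID50 of virus in the presence of test compound at 100, 40, 8, 1.6 and 0.32 μM. Cytopathic effect was scored once it was complete in untreated infected controls.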

[2] = tested on: Coxsackievirus B4; assay: Antiviral activity against Coxsackievirus B4 infected in human cervix carcinoma cells assessed as inhibition of virus-induced cytopathic effect at 0.32 to 100 uM; format: functional, organism-based; in short: as §1
[3] = tested on: L1210; assay: Cytostatic activity against mouse L1210 cells after 2 days by coulter counter analysis; format: functional, cell-based; settings: L1210, 48 h
In short: (§2)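 300,000–500,000 cells/ml mixed 1:1 with compound dilutions and incubated at 37 °C for 2 days (L1210) or 3 days (CEM, HeLa). Cell number counted with a Coulter counter; HeLa trypsinized before counting.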

[4] = tested on: CCRF-CEM; assay: Cytostatic activity against human CEM cells after 3 days by coulter counter analysis; format: functional, cell-based; settings: 72 h; in short: as §2
[5] = tested on: HeLa; assay: Cytostatic activity against human HeLa cells after 3 days by coulter counter analysis; format: functional, cell-based; settings: 72 h; in short: as §2
[6] = tested on: HCT-116; assay: Cytostatic activity against human HCT116 cells after 72 hrs by MTT assay; format: functional, cell-based; settings: HCT-116, 72 h
In short: (§3)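 Monolayers in DMEM with 10% FBS, 2 mM L-glutamine and penicillin/streptomycin, 37 °C, 5% CO2. Seeded at 1–3 × 10^4 cells/ml, then compound added in tenfold dilutions (10⁻⁸–10⁻⁴ M) for 72 h. MTT read at 570 nm; percent growth taken against time-zero and untreated controls. IC50 by linear regression; quadruplicate, at least two experiments.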

[7] = tested on: MCF7; assay: Cytostatic activity against human MCF7 cells after 72 hrs by MTT assay; format: functional, cell-based; settings: MCF7, 72 h; in short: as §3
[8] = tested on: NCI-H460; assay: Cytostatic activity against human NCI-H460 cells after 72 hrs by MTT assay; format: functional, cell-based; settings: NCI-H460, 72 h; in short: as §3
[9] = tested on: Human alphaherpesvirus 1; assay: Antiviral activity against HSV1 KOS infected in human lung fibroblast assessed as inhibition of virus-induced cytopathic effect at 0.32 to 100 uM; format: functional, organism-based; in short: as §1
[10] = tested on: Human alphaherpesvirus 2; assay: Antiviral activity against HSV2 G infected in human lung fibroblast assessed as inhibition of virus-induced cytopathic effect at 0.32 to 100 uM; format: functional, organism-based; settings: strain G; in short: as §1
[11] = tested on: Vaccinia virus; assay: Antiviral activity against Vaccinia virus infected in human lung fibroblast assessed as inhibition of virus-induced cytopathic effect at 0.32 to 100 uM; format: functional, organism-based; settings: Orthopoxvirus vaccinia
[12] = tested on: Vesicular stomatitis virus; assay: Antiviral activity against VSV infected in human lung fibroblast assessed as inhibition of virus-induced cytopathic effect at 0.32 to 100 uM; format: functional, organism-based
[13] = tested on: Human respirovirus 3; assay: Antiviral activity against Parainfluenza virus 3 infected in african green monkey Vero cells assessed as inhibition of virus-induced cytopathic effect at 0.32 to 100 uM; format: functional, organism-based; in short: as §1
[14] = tested on: Mammalian orthoreovirus 1; assay: Antiviral activity against Reovirus-1 infected in african green monkey Vero cells assessed as inhibition of virus-induced cytopathic effect at 0.32 to 100 uM; format: functional, organism-based; in short: as §1
[15] = tested on: Sindbis virus; assay: Antiviral activity against Sindbis virus infected in african green monkey Vero cells assessed as inhibition of virus-induced cytopathic effect at 0.32 to 100 uM; format: functional, organism-based; in short: as §1
[16] = tested on: Coxsackievirus B4; assay: Antiviral activity against Coxsackievirus B4 infected in african green monkey Vero cells assessed as inhibition of virus-induced cytopathic effect at 0.32 to 100 uM; format: functional, organism-based; in short: as §1
[17] = tested on: Punta Toro virus; assay: Antiviral activity against Punta Toro virus infected in african green monkey Vero cells assessed as inhibition of virus-induced cytopathic effect at 0.32 to 100 uM; format: functional, organism-based; in short: as §1
[18] = tested on: Vesicular stomatitis virus; assay: Antiviral activity against Vesicular stomatitis virus infected in human cervix carcinoma cells assessed as inhibition of virus-induced cytopathic effect at 0.32 to 100 uM; format: functional, organism-based
In short: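 Confluent human cervix carcinoma (HeLa) cultures received 100 CCID50 of VSV together with the compound at 100, 40, 8, 1.6 or 0.32 μM. Cytopathicity was read at the point of full CPE in infected, untreated control wells.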

[19] = tested on: Felid alphaherpesvirus 1; assay: Antiviral activity against Feline herpesvirus infected in feline CRFK cells assessed as inhibition of virus-induced cytopathic effect at 0.32 to 100 uM; format: functional, organism-based; in short: as §1
[20] = tested on: Feline coronavirus; assay: Antiviral activity against Feline coronavirus infected in feline CRFK cells assessed as inhibition of virus-induced cytopathic effect at 0.32 to 100 uM; format: functional, organism-based; in short: as §1
[21] = tested on: Influenza A virus; assay: Antiviral activity against Influenza A virus H1N1 infected in MDCK cells assessed as inhibition of virus-induced cytopathic effect at 0.32 to 100 uM; format: functional, organism-based
In short: (§4)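 Confluent MDCK monolayers were infected in the presence of the compound at 100, 40, 8, 1.6 and 0.32 μM. Viral cytopathicity was scored once it was complete in untreated infected control cultures.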

[22] = tested on: Influenza A virus; assay: Antiviral activity against Influenza A virus H3N2 infected in MDCK cells assessed as inhibition of virus-induced cytopathic effect at 0.32 to 100 uM; format: functional, organism-based; in short: as §4
[23] = tested on: Influenza B virus; assay: Antiviral activity against Influenza B virus infected in MDCK cells assessed as inhibition of virus-induced cytopathic effect at 0.32 to 100 uM; format: functional, organism-based; in short: as §4
[24] = tested on: Human immunodeficiency virus 1; assay: Antiviral activity against HIV1 3B infected in human CEM cells assessed as inhibition of virus-induced CEM giant cell formation at 0.32 to 100 uM after 4 days; format: functional, organism-based; settings: CCRF-CEM
In short: (§5)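 CEM cells (~3 × 10^5 cells/cm³) exposed to 100 CCID50/ml of virus and seeded into wells holding compound dilutions. Incubated 4 days at 37 °C, then giant cell formation examined microscopically.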

[25] = tested on: Human immunodeficiency virus 2; assay: Antiviral activity against HIV2 ROD infected in human CEM cells assessed as inhibition of virus-induced CEM giant cell formation at 0.32 to 100 uM after 4 days; format: functional, organism-based; settings: ISOLATE ROD, CCRF-CEM; in short: as §5
[26] = tested on: Radical scavenging activity; assay: Antioxidant activity assessed as DPPH free radical scavenging activity at 100 uM after 20 mins by spectrophotometric analysis; format: functional
In short: (§6)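 0.05 mM DPPH in absolute ethanol mixed with an equal volume of compound in DMSO (final 100 μM). Shaken and left 20 or 60 min, then absorbance read at 517 nm and percent activity calculated. Three replicates, averaged.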

[27] = tested on: Radical scavenging activity; assay: Antioxidant activity assessed as DPPH free radical scavenging activity at 100 uM after 60 mins by spectrophotometric analysis; format: functional; in short: as §6
[28] = Antioxidant activity assessed as inhibition of AAPH-induced linoleic acid lipid peroxidation by measuring conjugated diene hydroperoxide level; format: functional; parameters: concentration or dose not given beside the values; settings: dose or concentration not given here
In short: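 Linoleic acid sodium salt (10 μL of 16 mM) in 0.05 M phosphate buffer pH 7.4 at 37 °C. Oxidation started under air with 50 μL of 40 mM AAPH. Conjugated diene hydroperoxide formation followed as absorbance rise at 234 nm; control contains the same DMSO level. At least triplicate.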

[29] = tested on: Glycine max; assay: Inhibition of soybean LOX assessed as conversion of sodium linoleate to 13- hydroperoxylinoleic acid at 100 uM

| Structure (SMILES) | inhibition [1] | inhibition [2] | IC50 [4] [µM] | IC50 [5] [µM] | IC50 [6] [µM] | IC50 [7] [µM] | IC50 [8] [µM] | inhibition [9] | inhibition [10] | inhibition [11] | inhibition [12] | inhibition [13] | inhibition [14] | inhibition [15] | inhibition [16] | inhibition [17] | inhibition [18] | inhibition [19] | inhibition [20] | inhibition [21] | also measured |
| --- | --- | --- | --- | --- | --- | --- | --- | --- | --- | --- | --- | --- | --- | --- | --- | --- | --- | --- | --- | --- | --- |
| CC(C)Cc1ccc(C(C)C(=O)NNC(=O)NCc2ccccc2)cc1 (stereo not given) | inactive | inactive | 74 | 173 | 34 | 29 | 59 | inactive | inactive | inactive | inactive | inactive | inactive | inactive | inactive | inactive | inactive | inactive | inactive | inactive | IC50 [3]: 110 µM; inhibition [22]: inactive; inhibition [23]: inactive; inhibition [24]: inactive; inhibition [25]: inactive; Activity [26]: inactive; Activity [27]: inactive; inhibition [28]: 12%; inhibition [29]: inactive |
| CC(C)Cc1ccc(C(C)C(=O)NNC(=O)NO)cc1 (stereo not given) | inactive | inactive | 205 | 160 | > 100 | > 100 | > 100 | inactive | inactive | inactive | inactive | inactive | inactive | inactive | inactive | inactive | inactive | inactive | inactive | inactive | IC50 [3]: 108 µM; inhibition [22]: inactive; inhibition [23]: inactive; inhibition [24]: inactive; inhibition [25]: inactive; Activity [26]: 29%; Activity [27]: 54%; inhibition [28]: 20%; inhibition [29]: 7% |
| CC(C(=O)NNC(=O)NNC(=O)NO)c1cccc(Cc2ccccc2)c1 (stereo not given) | inactive | inactive | > 250 | ≥ 250 | > 100 | > 100 | > 100 | inactive | inactive | inactive | inactive | inactive | inactive | inactive | inactive | inactive | inactive | inactive | inactive | inactive | IC50 [3]: > 250 µM; inhibition [22]: inactive; inhibition [23]: inactive; inhibition [24]: inactive; inhibition [25]: inactive; Activity [26]: 28%; Activity [27]: 53%; inhibition [28]: 28%; inhibition [29]: 1% |
| CC(C(=O)NNC(=O)NC1CCCCC1)c1cccc(Cc2ccccc2)c1 (stereo not given) | inactive | inactive | 25 | 45 | 22 | 16 | 23 | inactive | inactive | inactive | inactive | inactive | inactive | inactive | inactive | inactive | inactive | inactive | inactive | inactive | inhibition [22]: inactive; inhibition [23]: inactive; inhibition [24]: inactive; inhibition [25]: inactive; Activity [26]: 3%; Activity [27]: 10%; inhibition [28]: 31%; inhibition [29]: 10% |

— ChEMBL document CHEMBL2010803, “Novel NSAID 1-acyl-4-cycloalkyl/arylsemicarbazides and 1-acyl-5-benzyloxy/hydroxy carbamoylcarbazides as potential anticancer agents and antioxidants” (Eur J Med Chem, 2012)
